Data: ChEMBL document CHEMBL5230174, “Synthesis and properties of the kojic acid dimer and its potential for the treatment of Alzheimer's disease” (RSC Med Chem, 2023)
Active and inactive are the calls of the source. The rule behind the calls is not given here.

What was measured:
[1] = Metal chelating activity assessed as compound-Zn2+ complex formation by measuring optical responses at 100 uM in presence of ZnCl2 by UV-Vis spectroscopy
Summary of the method: (§1)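 Compound held at 100 μM in HEPES buffer (pH 7.4). The metal salt (CuSO4, ZnCl2, FeCl2, FeCl3·7H2O, AlCl3, Mn(CH3COO)2, MgSO4, NaCl, KCl or CaCl2) was added at one equivalent, and the UV-vis absorption spectrum was recorded from 200 to 800 nm.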

[2] = Metal chelating activity assessed as compound-Fe2+ complex formation at stoichiometric ratio of 1:1 at 100 uM in presence of FeCl2 by UV-Vis spectroscopy
[3] = Metal chelating activity assessed as compound-Fe3+ complex formation by measuring optical responses at 100 uM in presence of FeCl3 by UV-Vis spectroscopy; summary of the method: as §1
[4] = Metal chelating activity assessed as compound-Mn2+ complex formation by measuring optical responses at 100 uM in presence of Mn(CH3COO)2 by UV-Vis spectroscopy; summary of the method: as §1
BV-2 [5] = assay: Antioxidant activity in mouse BV-2 cells assessed as reduction in H2O2-induced intracellular ROS accumulation by measuring intracellular ROS level at 125 uM pretreated for 24 hrs followed by H2O2 challenge for 12 hrs by DCFH-DA staining based flow cytometry (reference value: 40.7%); type: functional; parameters: scale not given: the % may be the effect or the level left; conditions: time 36 hrs
[6] = Cytotoxicity against human L02 cells assessed as reduction in cell viability incubated for 24 hrs by MTT assay; type: toxicity, cell-based
Summary of the method: (§2)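 Cells grown with 10% FBS plus penicillin/streptomycin at 37 °C, 5% CO2 (SH-SY5Y in DMEM/F12; BV-2, HT-22, H9c2 in DMEM; L02 in RPMI 1640). Seeded 1 × 10^4 per well, 24 h, then compound in medium 24 h. MTT (5 mg/mL stock) added 4 h at 37 °C; formazan dissolved in DMSO, A490 read.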

[7] = Antioxidant activity assessed as ABTS radical scavenging activity at 100 uM incubated for 6 mins under dark condition by UV-Vis spectrophotometry; type: functional
Summary of the method: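 Compound dilutions made in DMSO. ABTS (7 mM in water) reacted with 4.96 mM potassium persulfate, 16 h dark at room temperature; working solution adjusted to A734 0.70 ± 0.02. Working solution mixed with sample 9:1, shaken 6 min at room temperature in dark; A734 read on plate reader. Scavenging rate from absorbance; triplicate wells, three independent experiments.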

[8] = Induction of intracellular ROS accumulation in mouse BV-2 cells at 500 uM treated for 24 hrs by DCFH-DA staining based flow cytometry (reference value: 7.15%); type: toxicity, cell-based; conditions: bv-2, 24 h
[9] = Cytotoxicity against mouse BV-2 cells assessed as reduction in cell viability incubated for 24 hrs by MTT assay; type: toxicity, cell-based; summary of the method: as §2
[10] = Metal chelating activity assessed as compound-Cu2+ complex formation at stoichiometric ratio of 1:1 at 100 uM in presence of CuSO4 by UV-Vis spectroscopy
Summary of the method: (§3)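 Compound held at 100 μM in HEPES buffer (pH 7.4) and titrated with Cu2+ at 12.5–200 μM (nine levels). UV-vis spectra were followed at 370 and 475 nm. Stoichiometry was taken from a plot of absorbance at 475 nm against the Cu2+:compound ratio.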

[11] = Metal chelating activity assessed as compound-Cu2+ complex formation by measuring decrease in absorption band intensity at 370 nm at 100 uM in presence of CuSO4 by UV-Vis spectroscopy; summary of the method: as §3
[12] = Metal chelating activity assessed as compound-Cu2+ complex formation by measuring increase in absorption band intensity at 475 nm at 100 uM in presence of CuSO4 by UV-Vis spectroscopy; summary of the method: as §3
[13] = Cytotoxicity against human SH-SY5Y cells assessed as reduction in cell viability incubated for 24 hrs by MTT assay; type: toxicity, cell-based; summary of the method: as §2
H9c2 [14] = assay: Neuroprotective activity against H2O2-induced oxidative damage in rat H9c2 cells assessed as increase in cell viability at 125 to 500 uM pretreated for 24 hrs followed by H2O2 challenge for 2 hrs by MTT assay; type: functional, cell-based; conditions: dose 125-500 µM, time 26.0 hrs
[15] = Metal chelating activity assessed as compound-Na+ complex formation by measuring optical responses at 100 uM in presence of NaCl by UV-Vis spectroscopy; summary of the method: as §1
[16] = Metal chelating activity assessed as compound-Fe2+ complex formation by measuring optical responses at 100 uM in presence of FeCl2 by UV-Vis spectroscopy; summary of the method: as §1
BV-2 [17] = assay: Antioxidant activity in mouse BV-2 cells assessed as reduction in H2O2-induced intracellular ROS accumulation at 125 to 500 uM pretreated for 24 hrs followed by H2O2 challenge for 12 hrs by DCFH-DA staining based inverted fluorescence microscopy; type: functional, cell-based; conditions: dose 125-500 µM, time 36.0 hrs
Summary of the method: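 BV-2 cells (2 × 10^5/well) are pretreated with compound for 24 h, then given 1000 μM H2O2 for 12 h. They are loaded with 10 μM DCFH-DA in serum-free medium for 30 min at 37 °C and washed three times with PBS.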

H9c2 [18] = assay: Antioxidant activity in rat H9c2 cells assessed as reduction in H2O2-induced ROS burst by measuring increase in SOD activity at 125 to 500 uM treated with compound prior to H2O2 challenge; type: functional, cell-based; conditions: dose 125-500 µM
[19] = Antioxidant activity assessed as DPPH radical scavenging activity at 100 uM incubated for 30 mins under dark condition by UV-Vis spectrophotometry relative to kojic acid; type: functional
Summary of the method: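 Samples serially diluted in DMSO, tested at 400–6.25 μM. Mixed with 100 μM DPPH in ethanol at 9:1 reagent:sample and shaken 30 min in the dark at room temperature. Absorbance read at 517 nm. Scavenging rate (%) is the mean of three independent experiments, each run in triplicate wells.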

[20] = Metal chelating activity assessed as compound-Ca2+ complex formation by measuring optical responses at 100 uM in presence of CaCl2 by UV-Vis spectroscopy; summary of the method: as §1
[21] = Antioxidant activity assessed as ABTS radical scavenging activity at 100 uM incubated for 6 mins under dark condition by UV-Vis spectrophotometry relative to kojic acid; type: functional
Summary of the method: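 Samples serially diluted in DMSO, tested at 400–6.25 μM. ABTS (7 mM, water) reacted with 4.96 mM potassium persulfate for 16 h in the dark at room temperature, then diluted to A734 of 0.70 ± 0.02. Working solution mixed 9:1 with sample and shaken 6 min in the dark at room temperature. Absorbance read at 734 nm; scavenging rate (%) is the mean of three independent experiments.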

[22] = Metal chelating activity assessed as compound-Al3+ complex formation by measuring optical responses at 100 uM in presence of AlCl3 by UV-Vis spectroscopy; summary of the method: as §1
[23] = target: Amyloid-beta precursor protein (Homo sapiens) (UniProt P05067); assay: Inhibition of HFIP-pretreated human amyloid beta (1 to 42) aggregation at 50 uM incubated for 24 hrs under dark condition by Thioflavin T dye based fluorometric analysis
Summary of the method: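 HFIP-pretreated human Aβ1–42 dissolved at 1000 μM in 1% NH4OH, sonicated 1 h cold, stored −20 °C, diluted in PBS pH 7.4. Aβ (25 μM final) incubated with compound (50 μM final) or PBS 24 h at 37 °C in dark. Aliquot mixed with 5 μM ThT in Gly-NaOH pH 8.5, shaken 5 min; fluorescence ex 450/em 490 nm. Inhibition = 1 − Fs/F0, background ThT subtracted; three independent experiments.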

SH-SY5Y = assay: Neuroprotective activity against H2O2-induced oxidative damage in human SH-SY5Y cells assessed as increase in cell viability at 500 uM pretreated for 24 hrs followed by H2O2 challenge for 2 hrs by MTT assay; type: functional, cell-based; conditions: time 26.0 hrs
Summary of the method: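 SH-SY5Y cells are seeded at 1 × 10^4/well in DMEM/F12 with 10% FBS and grown 24 h. They are pretreated with compound for 24 h, then given 200 μM H2O2 for 2 h. MTT (5 mg/mL stock) is added for 4 h, formazan dissolved in DMSO, and A490 read. Viability is given as % of untreated control, mean ± SEM (n = 3).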

BV-2 [24] = assay: Antioxidant activity in mouse BV-2 cells assessed as reduction in H2O2-induced intracellular ROS accumulation by measuring intracellular ROS level at 250 uM pretreated for 24 hrs followed by H2O2 challenge for 12 hrs by DCFH-DA staining based flow cytometry (reference value: 40.7%); type: functional; parameters: scale not given: the % may be the effect or the level left; conditions: time 36 hrs
[25] = Cytotoxicity against mouse HT-22 cells assessed as reduction in cell viability incubated for 24 hrs by MTT assay; type: toxicity, cell-based; summary of the method: as §2
H9c2 [26] = assay: Antioxidant activity in rat H9c2 cells assessed as reduction in H2O2-induced intracellular ROS accumulation at 125 to 500 uM pretreated for 24 hrs followed by H2O2 challenge for 4 hrs by DCFH-DA staining based inverted fluorescence microscopy; type: functional, cell-based; conditions: dose 125-500 µM, time 28.0 hrs
[27] = Antioxidant activity assessed as ABTS radical scavenging activity at 50 uM incubated for 6 mins under dark condition by UV-Vis spectrophotometry; type: functional
Summary of the method: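 ABTS radical cation is generated from 7 mM ABTS and 4.96 mM potassium persulfate, kept dark at room temperature for 16 h, and diluted to A734 0.70 ± 0.02. Samples are serially diluted in DMSO and mixed with working solution, then shaken 6 min at room temperature in the dark before reading A734. Scavenging rate (%) comes from triplicate wells; VC and KA are controls.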

[28] = Metal chelating activity assessed as compound-Mg2+ complex formation by measuring optical responses at 100 uM in presence of MgSO4 by UV-Vis spectroscopy; summary of the method: as §1
[29] = Cytotoxicity against rat H9c2 cells assessed as reduction in cell viability incubated for 24 hrs by MTT assay; type: toxicity, cell-based; summary of the method: as §2
[30] = Metal chelating activity assessed as compound-K+ complex formation by measuring optical responses at 100 uM in presence of KCl by UV-Vis spectroscopy; summary of the method: as §1
[31] = Antioxidant activity assessed as DPPH radical scavenging activity at 100 uM incubated for 30 mins under dark condition by UV-Vis spectrophotometry; type: functional
Summary of the method: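 Compound dilutions made in DMSO. 100 μM DPPH in ethanol mixed 9:1 with sample, shaken 30 min in dark at room temperature; absorbance read at 517 nm on plate reader. Scavenging rate calculated from absorbance; triplicate wells, three parallel measurements, three independent experiments.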

BV-2 [32] = assay: Antioxidant activity in mouse BV-2 cells assessed as reduction in H2O2-induced ROS burst by measuring increase in SOD activity at 125 to 500 uM treated with compound prior to H2O2 challenge; type: functional, cell-based; conditions: dose 125-500 µM
[33] = Metal chelating activity assessed as compound-Cu2+ complex formation by measuring optical responses at 100 uM in presence of CuSO4 by UV-Vis spectroscopy; summary of the method: as §1
BV-2 [34] = assay: Antioxidant activity in mouse BV-2 cells assessed as reduction in H2O2-induced intracellular ROS accumulation by measuring intracellular ROS level at 500 uM pretreated for 24 hrs followed by H2O2 challenge for 12 hrs by DCFH-DA staining based flow cytometry (reference value: 40.7%); type: functional; parameters: scale not given: the % may be the effect or the level left; conditions: time 36 hrs
H9c2 [35] = assay: Antioxidant activity in rat H9c2 cells assessed as reduction in H2O2-induced intracellular ROS accumulation at 125 to 500 uM pretreated for 24 hrs followed by H2O2 challenge for 4 hrs by DCFH-DA staining based flow cytometry; type: functional, cell-based; conditions: dose 125-500 µM, time 28.0 hrs

Sequence of Amyloid-beta precursor protein (Homo sapiens) (P05067 whole entry): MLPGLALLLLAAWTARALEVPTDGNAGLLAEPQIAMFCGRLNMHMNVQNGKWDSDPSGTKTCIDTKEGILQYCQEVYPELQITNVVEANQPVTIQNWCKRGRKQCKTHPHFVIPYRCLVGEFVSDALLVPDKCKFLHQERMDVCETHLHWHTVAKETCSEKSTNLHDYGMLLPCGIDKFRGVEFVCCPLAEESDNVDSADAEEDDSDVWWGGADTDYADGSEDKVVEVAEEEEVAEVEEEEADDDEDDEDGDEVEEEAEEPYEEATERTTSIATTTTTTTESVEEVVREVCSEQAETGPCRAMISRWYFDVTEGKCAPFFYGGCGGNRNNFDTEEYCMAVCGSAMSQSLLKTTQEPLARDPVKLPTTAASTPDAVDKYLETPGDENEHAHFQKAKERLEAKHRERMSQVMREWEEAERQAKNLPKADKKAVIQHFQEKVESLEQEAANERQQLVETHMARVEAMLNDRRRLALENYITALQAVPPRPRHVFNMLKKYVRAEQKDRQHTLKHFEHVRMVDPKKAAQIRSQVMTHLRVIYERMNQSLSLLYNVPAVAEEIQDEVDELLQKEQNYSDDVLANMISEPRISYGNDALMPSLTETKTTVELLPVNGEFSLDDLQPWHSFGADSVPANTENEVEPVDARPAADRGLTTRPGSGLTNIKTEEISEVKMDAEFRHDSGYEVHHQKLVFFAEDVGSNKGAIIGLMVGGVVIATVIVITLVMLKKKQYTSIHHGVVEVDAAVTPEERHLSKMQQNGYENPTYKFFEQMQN

SMILES: O=c1cc(CO)oc(-c2oc(CO)cc(=O)c2O)c1O
- Activity [1]: Active
- Activity [2]: Active
- Activity [3]: Active
- Activity [4]: inactive
- Activity (BV-2 [5]): 29.4%
- IC50 at 24 h [6]: > 500 µM
- Activity [7]: 79.4%
- Activity [8]: 14%
- IC50 at 24 h [9]: > 500 µM
- Activity [10]: Active
- Activity [11]: Active
- Activity [12]: Active
- IC50 at 24 h [13]: > 500 µM
- Activity (H9c2 [14]): Active
- Activity [15]: inactive
- Activity [16]: Active
- Activity (BV-2 [17]): Active
- Activity (H9c2 [18]): Active
- fold change (FC) [19]: 2
- Activity [20]: inactive
- fold change (FC) [21]: 2
- Activity [22]: Active
- inhibition [23]: 17%
- Activity (SH-SY5Y): Active
- Activity (BV-2 [24]): 24.8%
- IC50 at 24 h [25]: > 500 µM
- Activity (H9c2 [26]): Active
- Activity [27]: 56%
- Activity [28]: inactive
- IC50 at 24 h [29]: > 500 µM
- Activity [30]: inactive
- Activity [31]: 50.3%
- Activity (BV-2 [32]): Dose-Dependent Effect
- Activity [33]: Active
- Activity (BV-2 [34]): 21.6%
- Activity (H9c2 [35]): Active

SMILES: O=c1cc(CO)occ1O [KOJIC ACID]
- IC50 at 24 h [6]: > 500 µM
- Activity [7]: 46.8%
- IC50 at 24 h [9]: > 500 µM
- IC50 at 24 h [13]: > 500 µM
- inhibition [23]: 14.6%
- IC50 at 24 h [25]: > 500 µM
- IC50 at 24 h [29]: > 500 µM
- Activity [31]: 17.8%

SMILES: O=C1O[C@H]([C@@H](O)CO)C(O)=C1O
- Activity [27]: 39.7%
